Our source for the Activity values is ChEMBL document CHEMBL1140433, “Design, synthesis, and evaluation of pharmacological properties of cinnamic derivatives as antiatherogenic agents” (2005).

Common to all, as to format: functional, Homo sapiens
The subject of experiment [1] is HMEC. The experiment can be described thus: Ability to inhibit HMEC1-mediated LDL oxidation at 10 uM evaluated by TBARS formation in the presence of copper. Also noted: scale not given: the % may be the effect or the level left. In outline: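 Human plasma LDL (100 µg apoB/mL) was incubated with subconfluent HMEC-1 in serum-free RPMI-1640 with 1 µM Cu2+ for 6 h at 37 °C. Cells had been serum-starved for 24 h. Compound was added in DMSO just before oxidation, in duplicate. TBARS in the medium were measured fluorimetrically (Yagi), as % of cell-oxidized LDL without antioxidant. Mean of four determinations.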

Experiment [2] deals with HMEC. The experiment can be described thus: Cytotoxic effect of LDL oxidized by HMEC1 cells at 10 uM by MTT assay expressed as percentage of viability in unstimulated control. Put shortly:
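LDL (100 µg apoB/mL) was first oxidized by HMEC-1 for 6 h in RPMI with 1 µM Cu2+ and compound at 10 µM. This LDL then stayed on serum-starved HMEC-1 for a 24 h pulse. Viability was read by MTT as % of control cells in fresh RPMI without LDL or antioxidant. Mean of four determinations.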
Background: Formazan colour is commonly taken as a measure of viable cells.

For experiment [3], the system named is HMEC. The experiment can be described thus: Ability to inhibit HMEC1-mediated LDL oxidation at 100 uM evaluated by TBARS formation in the absence of copper. Also noted: scale not given: the % may be the effect or the level left.
The subject of experiment [4] is HMEC. Kind of experiment: Ability to inhibit HMEC1-mediated LDL oxidation at 10 uM evaluated by TBARS formation in the absence of copper. Also noted: scale not given: the % may be the effect or the level left.

In the case of `COc1cccc(/C=C/C(=O)Nc2ccccn2)c1`, the Activity is 61.3% in experiment [1] and 48.7% in experiment [2].
Turning to `CCOP(=O)(O)/C=C/c1cc(OC)c(O)c(OC)c1`, the values for the Activity in experiment [1] and in experiment [2] were 16% and 45%, respectively.
Turning to `COc1ccc(/C=C/C(=O)Nc2ccccn2)cc1OC`, the Activity in experiment [1] came out at 100%; in experiment [2], 20.7%.
Taken in the same sequence, the figures for `Cc1c(C)c2c(c(C)c1O)CC[C@@](C)(CCC[C@H](C)CCC[C@H](C)CCCC(C)C)O2` [ALPHA-TOCOPHEROL] were 55% and 29%.
Regarding `COc1cc(/C=C/C(=O)NCCc2c[nH]c3ccccc23)ccc1O`, the Activity in experiment [1] stood at 9.6%; in experiment [2], 93.6%.
Take `COc1cc(/C=C/C(=O)SCCNC(C)=O)cc(OC)c1O`: the Activity in experiment [3] is reported as 8%; in experiment [4], 18%; in experiment [1], 12.7%; in experiment [2] it was 88.7%.
As to `CC(C)(Sc1cc(C(C)(C)C)c(O)c(C(C)(C)C)c1)Sc1cc(C(C)(C)C)c(O)c(C(C)(C)C)c1` [PROBUCOL], the values for the Activity in experiment [1] and in experiment [2] were 10% and 92%, respectively.
Regarding `CC(=O)NCCSC(=O)/C=C/c1ccc(O)cc1`, the Activity in experiment [1] is reported as 95.6%; in experiment [2], 22.6%.
As for `COc1ccc(/C=C/C(=O)SCCNC(C)=O)cc1`, the Activity came out at 109% in experiment [1] and 21.7% in experiment [2].
As for `CCOP(=O)(O)/C=C/c1ccc(O)cc1`, the Activity in experiment [1] is recorded as 101%; in experiment [2] it was 13.3%.
On to `CCOP(=O)(O)/C=C/c1ccc(O)c(OC)c1`, for which the figures for the Activity in experiment [1] and in experiment [2] were 52.7% and 21.7%, respectively.
On to `CCOP(=O)(/C=C/c1cc(OC)c(O)c(OC)c1)OCC`, for which the Activity was 13% in experiment [1] and 81% in experiment [2].
`COc1cc(/C=C/C(=O)SCCNC(C)=O)ccc1O`: the Activity in experiment [1] was 40.3%; in experiment [2] it was 69.3%.
In the case of `CCOP(=O)(/C=C/c1ccc(O)cc1)OCC`, the Activity in experiment [1] is listed as 77.6%; in experiment [2], 65.3%.
Regarding `CCOP(=O)(/C=C/c1ccc(O)c(OC)c1)OCC`, the Activity in experiment [1] was determined as 32.3%; in experiment [2], 75.7%.
